Laboratory results published in ChEMBL document CHEMBL1130198, “Inhibition of tubulin polymerization by 5,6-dihydroindolo[2,1-alpha]isoquinoline derivatives” (J Med Chem, 1997).

Experiments:
MDA-MB-231 [1] = assay: Inhibition of estrogen receptor negative MDA-MB 231 breast cancer cell proliferation at 10 uM; type: functional, cell-based; settings: Homo sapiens
In short: (§1)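 MDA-MB 231 cells grown in McCoy-5a with L-glutamine, gentamycin, NaHCO3 and 5% FCS, 5% CO2, 37 °C. Cells were seeded in 96-well plates and grown 2–3 days, then given medium containing compound; controls had 0.1% DMF. After about 4 days, cells were fixed with 1% glutaric dialdehyde, stained with 0.02% crystal violet, extracted with 70% EtOH, and OD578 was read against initial density.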

MDA-MB-231 [2] = assay: Inhibition of estrogen receptor negative MDA-MB 231 breast cancer cell proliferation at 1 uM; type: functional, cell-based; settings: Homo sapiens; in short: as §1
Tubulin [3] = molecular target: T1, Tubulin (Bos taurus, UniProt Q6B856+Q862L2+Q862F3); assay: Inhibition of tubulin polymerization using isolated calf brain; type: functional
In short: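 Twice-cycled, MAP-containing calf brain microtubules depolymerized in PEMG buffer (0.8 M glutamate, pH 6.6-6.7) at 0 °C; compound in DMSO, preincubated 15 min at 37 °C, chilled, GTP added; turbidity at 350 nm over 20 min after shift from 2 to 37 °C.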

Tubulin [4] = molecular target: T1, Tubulin; assay: Inhibition of tubulin polymerization using isolated calf brain at 26 degrees C; type: functional
[5] = molecular target: Tubulin alpha chain (Bos taurus) (UniProt P81947); assay: Inhibition of colchicine binding to tubulin; settings: concentration not given here
MDA-MB-231 [6] = assay: Inhibition of the growth of MDA-MB 231 human breast cancer cells; type: functional, cell-based
MCF7 = assay: Inhibition of estrogen receptor positive MCF-7 human breast cancer cell proliferation; type: functional, cell-based
In short: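 MCF-7 cells in EMEM with 10% FCS; treatment medium contains dextran-charcoal-treated FCS; exposure ca. 8 days; glutaraldehyde fixation, crystal violet staining, optical density read at 578 nm.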

Tubulin (Bos taurus) = Tubulin (Bos taurus) (UniProt Q6B856+Q862L2+Q862F3); assay: Inhibition of colchicine binding to tubulin; type: functional; settings: concentration not given here
In short: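 Calf brain tubulin (prepared as for polymerization) diluted 1:10 in ice-cold PEM buffer (PIPES, EGTA, MgSO4, pH 6.6-6.7); 1 µM [3H]colchicine with 10 µM inhibitor, DMSO vehicle, 30 min at 37 °C; GTP added on ice, filtered through DEAE-cellulose, washed; tubulin-bound radioactivity by scintillation counting, tubulin-free mixtures as background. Mean of two independent experiments.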

MDA-MB-231 [7] = assay: Inhibition of estrogen receptor negative MDA-MB 231 breast cancer cell proliferation; type: functional, cell-based; settings: Homo sapiens
In short: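 MDA-MB 231 cells (hormone-independent) in McCoy-5a with 5% FCS, grown 2–3 days in 96-well plates at 37 °C, 5% CO2, then medium with test compound (DMF stock; 0.1% DMF controls) for about 4 days; glutaraldehyde fixation, 0.02% crystal violet staining, ethanol extraction, OD 578 nm versus initial density. IC50 from two independent experiments.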

Tubulin [8] = molecular target: T1, Tubulin; assay: Inhibition of tubulin polymerization using isolated calf brain at 37 degrees C; type: functional

Tubulin alpha chain (Bos taurus), sequence (P81947 whole entry, looked up): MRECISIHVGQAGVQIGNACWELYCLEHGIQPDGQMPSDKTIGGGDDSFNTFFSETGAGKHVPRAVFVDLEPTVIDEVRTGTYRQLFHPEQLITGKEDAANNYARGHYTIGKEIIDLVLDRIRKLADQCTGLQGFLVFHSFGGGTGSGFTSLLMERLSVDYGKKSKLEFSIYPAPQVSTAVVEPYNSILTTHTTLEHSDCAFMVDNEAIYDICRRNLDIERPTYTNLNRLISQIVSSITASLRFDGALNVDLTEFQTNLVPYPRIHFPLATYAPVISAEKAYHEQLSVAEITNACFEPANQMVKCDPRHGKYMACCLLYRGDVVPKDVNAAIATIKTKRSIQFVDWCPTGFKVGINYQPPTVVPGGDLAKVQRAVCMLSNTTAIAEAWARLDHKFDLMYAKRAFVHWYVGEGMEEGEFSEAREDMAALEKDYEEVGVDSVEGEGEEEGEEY

SMILES | IC50 (MDA-MB-231 [6]) [nM] | IC50 (MCF7) [nM] | other results
COc1cc2c(cc1O)CC[C@@H]1[C@@H]2CC[C@]2(C)[C@@H](O)CC[C@@H]12 [2-METHOXYESTRADIOL] |  |  | IC50 (MDA-MB-231 [1]): 5000 nM; IC50 (MDA-MB-231 [2]): 250 nM; IC50 (Tubulin [3]): 60000 nM; IC50 (Tubulin [4]): 12000 nM; inhibition [5]: 44%
CCCCC1Cc2cc(OC)ccc2-c2c(CNC)c3ccc(OC)cc3n21 (stereo unspecified) | 2100 |  | 
CCCCC1Cc2cc(OC)ccc2-c2c(/C=N/O)c3ccc(OC)cc3n21 (stereo unspecified) | > 10000 |  | 
CCCCC1Cc2cc(OC)ccc2-c2c(C=O)c3cc(OC)ccc3n21 (stereo unspecified) | > 10000 |  | 
CCCCC1Cc2cc(OC)ccc2-c2c(/C=N/Cc3ccccc3)c3ccc(OC)cc3n21 (stereo unspecified) | 5700 |  | 
CCCCC1Cc2cc(O)ccc2-c2cc3cc(O)c(O)cc3n21 (stereo unspecified) | > 10000 | > 10000 | 
CCCCC1Cc2cc(O)ccc2-c2c(C=O)c3ccc(O)cc3n21 (single isomer, unassigned; (-)) [listing 1 of 2 here] |  |  | inhibition (Tubulin (Bos taurus)): 22%
CCCC1Cc2cc(O)ccc2-c2c(C=O)c3ccc(O)cc3n21 (stereo unspecified) | 300 | 290 | 
CCCCC1Cc2cc(OC)ccc2-c2c(/C=N/C)c3ccc(OC)cc3n21 (stereo unspecified) | 7800 |  | 
CCCCC1Cc2cc(OC)ccc2-c2cc3cc(OC)c(OC)cc3n21 (stereo unspecified) | > 10000 |  | 
CC/C(=C(\c1ccccc1)c1ccc(OCCN(C)C)cc1)c1ccccc1 [TAMOXIFEN] |  | 150 | 
CCCCC1Cc2cc(O)ccc2-c2c(C#N)c3ccc(O)cc3n21 (stereo unspecified) |  | 540 | IC50 (MDA-MB-231 [7]): 300 nM; IC50 (Tubulin [8]): 13000 nM; inhibition [5]: 48%
CCCC1Cc2cc(O)ccc2-c2c(C=O)c3ccc(O)cc3n21 (single isomer, unassigned; (+)) [listing 1 of 2 here] |  |  | IC50 (Tubulin [3]): 11000 nM
CCCCC1Cc2cc(OC)ccc2-c2c(C#N)c3ccc(OC)cc3n21 (stereo unspecified) | 3100 |  | 
CCCCC1Cc2cc(O)ccc2-c2c(C=O)c3ccc(O)cc3n21 (stereo unspecified) | 1400 | 220 | 
COc1cc([C@@H]2c3cc4c(cc3[C@H](O)[C@H]3COC(=O)[C@H]23)OCO4)cc(OC)c1OC [PODOFILOX] | 26 |  | 
CCCCC1Cc2cc(O)ccc2-c2c(/C=N/Cc3ccccc3)c3ccc(O)cc3n21 (stereo unspecified) | 2100 | 260 | 
CCCCC1Cc2cc(O)ccc2-c2c(C#N)c3cc(O)c(O)cc3n21 (stereo unspecified) | 3400 | 2700 | IC50 (Tubulin [8]): 25000 nM; inhibition [5]: 54%

SMILES | IC50 (MDA-MB-231 [6]) [nM] | IC50 (MCF7) [nM] | other results
CCCCC1Cc2cc(OC)ccc2-c2c(C=O)c3cc(OC)c(OC)cc3n21 (stereo unspecified) | 9000 |  | 
CCCC1Cc2cc(O)ccc2-c2c(C=O)c3ccc(O)cc3n21 (single isomer, unassigned; (-)) [listing 1 of 2 here] |  |  | IC50 (Tubulin [3]): > 70000 nM
CCCC1Cc2cc(OC)ccc2-c2c(C=O)c3ccc(OC)cc3n21 (stereo unspecified) | > 10000 |  | 
CCCCC1Cc2cc(O)ccc2-c2c(C(C)=O)c3ccc(O)cc3n21 (stereo unspecified) | 2200 | 2500 | 
CCCC1Cc2cc(O)ccc2-c2c(C=O)c3ccc(O)cc3n21 (single isomer, unassigned; (-)) [listing 2 of 2 here] |  |  | inhibition (Tubulin (Bos taurus)): 27%
CCCCC1Cc2cc(OC)ccc2-c2c(CNCc3ccccc3)c3ccc(OC)cc3n21 (stereo unspecified) | 7000 |  | 
CCCCC1Cc2cc(O)ccc2-c2c(C=O)c3cc(O)ccc3n21 (stereo unspecified) | 200 | 650 | IC50 (Tubulin [8]): 19000 nM
CCCC1Cc2cc(O)ccc2-c2c(C=O)c3ccc(O)cc3n21 (single isomer, unassigned; (+)) [listing 2 of 2 here] |  |  | inhibition (Tubulin (Bos taurus)): 53%
CCCCC1Cc2cc(O)ccc2-c2c(C=O)c3ccc(O)cc3n21 (single isomer, unassigned; (-)) [listing 2 of 2 here] |  |  | IC50 (Tubulin [3]): > 60000 nM
CCCCC1Cc2cc(O)ccc2-c2c(C=O)c3cc(O)c(O)cc3n21 (stereo unspecified) | 3200 | > 10000 | IC50 (Tubulin [8]): 19000 nM
CCCCC1Cc2cc(OC)ccc2-c2c(C=O)c3ccc(OC)cc3n21 (stereo unspecified) | 8700 |  | 
CCCCC1Cc2cc(O)ccc2-c2c(C=O)c3ccc(O)cc3n21 (stereo in doubt; (+)-6c) [listing 1 of 2 here] |  |  | inhibition (Tubulin (Bos taurus)): 69%
CCCCC1Cc2cc(OC)ccc2-c2c(C#N)c3cc(OC)c(OC)cc3n21 (stereo unspecified) | 2700 |  | 
CCCCC1Cc2cc(O)ccc2-c2c(C=O)c3ccc(O)cc3n21 (stereo in doubt; (+)-6c) [listing 2 of 2 here] |  |  | IC50 (Tubulin [3]): 3100 nM
CC[C@]1(O)C[C@@H]2CN(CCc3c([nH]c4ccccc34)[C@@](C(=O)OC)(c3cc4c(cc3OC)N(C)[C@H]3[C@@](O)(C(=O)OC)[C@H](OC(C)=O)[C@]5(CC)C=CCN6CC[C@]43[C@@H]65)C2)C1 [VINBLASTINE] | 11 |  | 
CCCCC1Cc2cc(OC)ccc2-c2c(C(C)=O)c3ccc(OC)cc3n21 (stereo unspecified) | > 10000 |  | 
COc1cc2c(c(OC)c1OC)-c1ccc(OC)c(=O)cc1[C@@H](NC(C)=O)CC2 [COLCHICINE] | 30 |  | 
CCC1Cc2cc(O)ccc2-c2c(C=O)c3ccc(O)cc3n21 (stereo unspecified) | 2800 | 2500 | 
